Assay results taken from paper PMC9099060 (Dose-Response, 2022).

Key:
Assay type in all cases: biochemical
[1] = target: T1, human α-amylase (HPA) (Homo sapiens, UniProt P04746); experiment: In vitro inhibitory activity against α-amylase; details: α-amylase IC50 (μM)±SD, starch substrate; mean ± SD, n = 6
T1 sequence (P04746 16-511): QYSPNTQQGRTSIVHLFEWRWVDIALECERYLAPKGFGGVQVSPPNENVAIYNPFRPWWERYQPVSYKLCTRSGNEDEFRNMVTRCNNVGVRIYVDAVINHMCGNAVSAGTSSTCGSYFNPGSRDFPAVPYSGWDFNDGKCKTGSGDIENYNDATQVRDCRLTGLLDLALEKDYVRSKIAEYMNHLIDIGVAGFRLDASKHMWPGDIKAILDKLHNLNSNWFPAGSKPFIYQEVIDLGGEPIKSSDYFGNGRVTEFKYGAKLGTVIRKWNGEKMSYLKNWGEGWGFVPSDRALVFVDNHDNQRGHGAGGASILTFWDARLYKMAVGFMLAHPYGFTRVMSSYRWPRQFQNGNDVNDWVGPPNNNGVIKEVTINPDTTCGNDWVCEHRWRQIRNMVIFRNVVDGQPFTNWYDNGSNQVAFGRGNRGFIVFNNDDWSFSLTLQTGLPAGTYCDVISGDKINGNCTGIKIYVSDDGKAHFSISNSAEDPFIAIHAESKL

[2] = target: α-glucosidase (Saccharomyces cerevisiae, UniProt P07265); experiment: In vitro inhibitory activity against α-glucosidase
Chain of α-glucosidase (P07265 whole entry): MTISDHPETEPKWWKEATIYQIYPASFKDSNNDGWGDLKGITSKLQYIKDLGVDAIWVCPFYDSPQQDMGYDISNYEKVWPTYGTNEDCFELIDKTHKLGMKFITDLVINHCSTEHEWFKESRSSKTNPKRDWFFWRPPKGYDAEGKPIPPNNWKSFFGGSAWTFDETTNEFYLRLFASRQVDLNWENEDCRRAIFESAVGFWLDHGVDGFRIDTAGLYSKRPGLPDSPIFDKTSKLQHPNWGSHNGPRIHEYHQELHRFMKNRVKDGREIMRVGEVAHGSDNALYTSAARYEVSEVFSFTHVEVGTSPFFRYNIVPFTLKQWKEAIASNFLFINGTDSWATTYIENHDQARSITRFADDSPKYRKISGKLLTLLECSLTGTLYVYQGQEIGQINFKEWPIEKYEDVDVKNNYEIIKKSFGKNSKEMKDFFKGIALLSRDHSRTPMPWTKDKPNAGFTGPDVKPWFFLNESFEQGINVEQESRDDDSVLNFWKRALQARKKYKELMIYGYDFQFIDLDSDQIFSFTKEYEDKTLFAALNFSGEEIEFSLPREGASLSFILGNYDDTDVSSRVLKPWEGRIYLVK

[3] = target: T2, DPP-IV (Homo sapiens, UniProt P27487); experiment: In vitro inhibitory activity against DPP-IV
T2 sequence (P27487 whole entry): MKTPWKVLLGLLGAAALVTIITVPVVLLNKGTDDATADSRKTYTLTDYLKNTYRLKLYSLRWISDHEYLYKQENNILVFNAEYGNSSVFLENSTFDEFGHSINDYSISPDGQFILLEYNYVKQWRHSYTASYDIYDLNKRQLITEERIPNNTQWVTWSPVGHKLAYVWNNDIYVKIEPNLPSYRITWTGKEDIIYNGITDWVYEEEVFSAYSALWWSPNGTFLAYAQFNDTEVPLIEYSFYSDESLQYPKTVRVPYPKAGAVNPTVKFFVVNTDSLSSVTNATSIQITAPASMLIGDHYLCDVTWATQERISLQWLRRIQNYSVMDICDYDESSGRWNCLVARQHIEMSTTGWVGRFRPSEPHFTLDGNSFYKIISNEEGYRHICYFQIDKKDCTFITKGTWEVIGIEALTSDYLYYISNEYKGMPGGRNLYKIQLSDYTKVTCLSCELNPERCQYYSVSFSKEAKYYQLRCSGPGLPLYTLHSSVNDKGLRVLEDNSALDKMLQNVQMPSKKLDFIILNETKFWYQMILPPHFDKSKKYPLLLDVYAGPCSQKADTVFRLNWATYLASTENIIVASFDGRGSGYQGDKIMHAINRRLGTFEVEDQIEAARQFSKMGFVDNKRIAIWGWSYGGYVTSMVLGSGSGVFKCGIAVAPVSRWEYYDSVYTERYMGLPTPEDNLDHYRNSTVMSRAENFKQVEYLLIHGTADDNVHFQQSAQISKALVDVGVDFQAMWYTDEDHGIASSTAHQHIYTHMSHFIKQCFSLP

[4] = target: T2, DPP-IV; experiment: Inhibitory kinetics study
In short: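 Test compound was tested separately at 0.25 and 0.5 mg/mL, each against Gly-Pro-AMC at various concentrations (0–60 μM). Inhibition pattern was assigned from Lineweaver-Burk plots. Ki was obtained from a double-reciprocal plot of initial […] against substrate. Values are mean ± SD, n = 6.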

Row | IC50 [1] | IC50 [2] | IC50 [3] | Ki [4] | SMILES
1 | 31.3 ± 0.556 µM | 45.9 ± 3.78 µM | 6.691 ± 0.004 µM | 12.3 µM | O=C1c2c(O)cc(O)cc2OC(c2ccc(O)c(O)c2)C1O (stereo not shown) [Taxifolin]
2 |  | 47.9 ± 5.21 µM | 5.638 ± 0.0016 µM | 15 µM | Oc1ccc(/C=C/c2cc(O)cc(O)c2)cc1 [Resveratrol]
